The subject of one series is K562. The series can be described thus: Growth inhibition of human K562 cells. It is filed as functional, cell-based.
Series [1] has as its system KG-1a. The series can be described thus: Growth inhibition of human KG1a cells. The class given is functional, cell-based.
For a further series, the system named is HL-60. The series can be described thus: Growth inhibition of human HL60 cells. The class given is functional, cell-based.
For series [2], the system named is Mus musculus. The series can be described thus: Toxicity in Kunming mouse assessed as survival rat at 500 mg/kg, po dosed once for 2 weeks. As to conditions: in vivo, 336 h. The class given is organism-based. In outline: (§1)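 Single oral dose to mice, then observed for 14 days with survival rate recorded. Doses tested were 200, 500 and 1000 mg/kg. The dasatinib comparator was given at 200 mg/kg only.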

The subject of series [3] is MCF7. The experiment in a line: Inhibition of colony formation in human MCF7 cells incubated for 10 days by crystal violet staining based plate cloning test. The class given is functional, cell-based. The gist of the method:
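MCF-7 colony formation assay. Cells received low, middle and high concentrations (0.96/1.90/3.80 μM or 0.68/1.35/2.70 μM, depending on compound) for 10 days. Colony counts were compared with an untreated control group, with significance at P < 0.05 and P < 0.01.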

Series [4] relates to Mus musculus. The experiment in a line: Toxicity in Kunming mouse assessed as survival rat at 1000 mg/kg, po dosed once for 2 weeks. As to conditions: in vivo, 336 h. It is filed as organism-based. In outline: as §1
The nature of series [5]: Toxicity in Kunming mouse assessed as survival rat at 200 mg/kg, po dosed once for 2 weeks. It is filed as organism-based. As to conditions: in vivo. In outline: as §1
Series [6] concerns B16-BL6. The series can be described thus: Inhibition of cell migration of mouse B16-BL6 cells at 0.82 uM incubated for 24 to 48 hrs by cell wound scratch assay. The class given is functional, cell-based. In outline: (§2)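 Wound-scratch migration assay in mouse B16BL6 monolayers. Each compound was given at a single concentration for 2 days, and migration was compared with an untreated control group.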

For series [7], the system named is KG-1a. The series can be described thus: Potency index, ratio of IC50 for dasatinib to IC50 for test compound for growth inhibition of human KG1a cells. The class given is functional.
Series [8] concerns B16-BL6. The series can be described thus: Inhibition of cell migration of mouse B16-BL6 cells at 1.43 uM incubated for 24 to 48 hrs by cell wound scratch assay. It is filed as functional, cell-based. In outline: as §2
Series [9] has as its system B16-BL6. As to conditions: Mus musculus, 8.13 uM.
Series [10] deals with MCF7. The note with it: Homo sapiens, 7.5 uM.

Activity calls are given as the source filed them. No cut-off for these calls is given here.

The results in this text go back to ChEMBL document CHEMBL4184233, “Design and synthesis of novel dasatinib derivatives as inhibitors of leukemia stem cells” (Bioorg Med Chem Lett, 2018).

The IC50 is the midpoint of a concentration-inhibition curve. Turning to `Cc1nc(Nc2ncc(-c3cn(-c4c(C)cccc4Cl)nn3)s2)cc(N2CCN(CCNC(=O)CCl)CC2)n1`, the IC50 in the series on K562 was 17.6 nM; in the series on KG-1a [1] it was 450 nM; in the series on HL-60 it was 9.82 nM.
For `C=CC(=O)NCCN1CCN(c2cc(Nc3ncc(C(=O)Nc4c(C)cccc4Cl)s3)nc(C)n2)CC1`, the IC50 in the series with K562 came to 0.039 nM; in the series with KG-1a [1], 12900 nM; in the series on HL-60 it was 0.26 nM.
For the compound `Cc1nc(Nc2ncc(-c3cn(-c4c(C)cccc4Cl)nn3)s2)cc(N2CCN(CCO)CC2)n1`, the Activity entry with Mus musculus [2] and in the series with Mus musculus [4] was “Non-Toxic” throughout. In the series on MCF7 [3], the inhibition entry was “Dose-dependent effect”. Further, the survival at 336 h in series [5] stood at 100%. Moreover, the half-maximal inhibitory concentration (IC50) was 14.1 nM with K562, 140 nM with KG-1a [1] and 4.19 nM with HL-60. The inhibition result in the series on B16-BL6 [6] is “Active”.
As to `C=CC(=O)NCCN1CCN(c2cc(Nc3ncc(-c4nnc(-c5c(C)cccc5Cl)o4)s3)nc(C)n2)CC1`, the 50% inhibitory concentration (IC50) with K562 is 150 nM; in the series on KG-1a [1] it was 110 nM; in the series on HL-60, 160 nM.
On to `Cc1nc(Nc2ncc(-c3nnc(-c4c(C)cccc4Cl)o3)s2)cc(N2CCN(CCO)CC2)n1`, for which the Activity result in the series with Mus musculus [2] and with Mus musculus [4] was “Non-Toxic” throughout. The inhibition entry in the series on MCF7 [3] was “Dose-dependent effect”. Further, the “Ratio IC50” value with KG-1a [7] came out at 180. Moreover, the survival at 336 h in series [5] was 100%. In addition, the IC50 came to 230 nM in the series on K562, 50 nM with KG-1a [1] and 150 nM with HL-60. Moreover, the inhibition entry in the series with B16-BL6 [8] is “Active”.
As for `Cc1nc(Nc2ncc(-c3nnc(-c4c(C)cccc4Cl)o3)s2)cc(N2CCN(CCN)CC2)n1`, the IC50 in the series on K562 turned out to be 260 nM; with KG-1a [1], 680 nM; in the series with HL-60 it was 110 nM.
In the case of `Cc1nc(Nc2ncc(-c3nnc(-c4c(C)cccc4Cl)o3)s2)cc(N2CCN(CCNC(=O)CCl)CC2)n1`, the half-maximal inhibitory concentration (IC50) in the series on K562 amounted to 3060 nM; in the series with KG-1a [1], 9750 nM; in the series with HL-60 it was 2120 nM.
For `Cc1nc(Nc2ncc(C(=O)Nc3c(C)cccc3Cl)s2)cc(N2CCN(CCN=C=S)CC2)n1`, the IC50 in the series on K562 is 3.77 nM; in the series with KG-1a [1] it was 1960 nM; in the series on HL-60 it was 1.07 nM.
As to `Cc1nc(Nc2ncc(C(=O)Nc3c(C)cccc3Cl)s2)cc(N2CCN(CCN)CC2)n1`, the half-inhibitory concentration (IC50) with K562 was found to be 0.72 nM; in the series on KG-1a [1], 25400 nM; in the series on HL-60, 0.25 nM.
For the compound `Cc1nc(Nc2ncc(-c3nnc(-c4c(C)cccc4Cl)o3)s2)cc(N2CCN(CCN=C=S)CC2)n1`, the IC50 amounted to 1810 nM in the series on K562, 150 nM in the series with KG-1a [1] and 1420 nM in the series with HL-60.
For `Cc1nc(Nc2ncc(C(=O)Nc3c(C)cccc3Cl)s2)cc(N2CCN(CCNC(=O)CCl)CC2)n1`, in that order: 1.67 nM, 13600 nM and 0.86 nM.
Regarding `Cc1nc(Nc2ncc(-c3cn(-c4c(C)cccc4Cl)nn3)s2)cc(N2CCN(CCN)CC2)n1`, the IC50 was determined as 11.7 nM in the series with K562, 2060 nM with KG-1a [1] and 4.08 nM in the series with HL-60.
In the case of `C=CC(=O)NCCN1CCN(c2cc(Nc3ncc(-c4cn(-c5c(C)cccc5Cl)nn4)s3)nc(C)n2)CC1`, the half-inhibitory concentration (IC50) with K562 came out at 15.1 nM; with KG-1a [1], 250 nM; in the series on HL-60 it was 5.46 nM.
For the compound `Cc1nc(Nc2ncc(-c3cn(-c4c(C)cccc4Cl)nn3)s2)cc(N2CCN(CCN=C=S)CC2)n1`, the IC50 with K562 was determined as 36.5 nM; in the series with KG-1a [1], 320 nM; with HL-60, 16.6 nM.
In the case of `Cc1nc(Nc2ncc(C(=O)Nc3c(C)cccc3Cl)s2)cc(N2CCN(CCO)CC2)n1` [DASATINIB], the inhibition entry with B16-BL6 [9] and in the series with MCF7 [10] was “Active” each time. In addition, the survival at 336 h in series [5] was determined as 100%. For the same compound, the 50% inhibitory concentration (IC50) amounted to 0.069 nM in the series on K562, 8980 nM in the series on KG-1a [1] and 0.11 nM in the series with HL-60.
